Screening results deposited in PubChem by Broad Institute.
Shown are actives, neighbours in structure and some others; about 3.5% of the full set was active somewhere.
FN deposit inh = inhibitors of fibronectin matrix deposition, primary screen, AH1F cells, Alexa488-fibronectin fluorescence, plate reader; AH1F fibroblasts, overnight; inhibition, % at 12.6 µM; 350,000 tested, 0.086% active;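 active = mean inhibition across replicates of 30% or more, regardless of how many single replicates reach that level; inconclusive = mean under 30% yet at least half of replicates reach 30%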
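Material: AH1F fibroblast monolayer depositing Alexa488-labelled fibronectin into matrix | Input: 10000 AH1F cells/well | Medium: DMEM plus 2% serum, read in PBS | Reagent: Alexa488-fibronectin, 24 nM final in well | Compound dosing: One dose per compound, pinned | Schedule: 1 h adhesion, overnight exposure | Measured by: Fluorescence at 485 nm excitation, 525 nm emission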
PGC1a acetyl inh = inhibitors of PGC1a acetylation signal, primary screen, cell-based, U2OS, AlphaScreen, inhibitor mode. AlphaScreen anti-acetyl-lysine; with virally co-expressed GCN5 acetyltransferase. inhibition, % at 15.6 µM. 350,000 tested, 0.17% active. AID 651687, 2012;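 active = every replicate shows inhibition of at least 40%; inconclusive = mean inhibition at least 40% but some replicate below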
HIV Env fusion = inhibitors of HIV-1 Env-driven cell-cell fusion, primary screen, HeLa-JRFL effector, CEM21 target cells, luciferase; AID 651610, 2012; inhibition, % at 12.3 µM; 360,000 tested, 1.1% active;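 active = mean replicate inhibition score of at least 50 and every replicate individually at or above 50; inconclusive = only one of the two criteria met; inactive = mean below 50 and not all replicates reaching 50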
DENV2 CPE rescue = inhibitors of DENV2 cytopathic effect, primary screen, cell-based, plate reader, single concentration; DENV2-infected cells, cytopathic effect rescue; CPE inhibition, % at 9.99 µM; 350,000 tested, 1.7% active; in the data active = CPE inhibition above about 20%, passing the limit was not always enough; inconclusive = no clear call, values can overlap the other calls; tested in BHK-21 cells
rRNA inh HTS = reduced GFP signal of wild-type E. coli, primary screen, bacterial rRNA inhibitor project, GFP/RFP fluorescence, OD600, single point; 350,000 tested, 1.6% active; AID 720706, 2013; E. coli WT GFP vs humanized-ribosome RFP mutants, 24 h; stronger effect = lower value; DMSO median 0, no signal -100; GFP signal change (wild-type ribosome), % (test concentration not listed);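 active = significant combined selectivity score with lowered wild-type GFP, culture density cut under 30%, mutant RFP and density less affected; inactive = any of these conditions unmet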
PglD DTNB = C. jejuni PglD acetyltransferase inhibitors, primary screen, biochemical, DTNB colorimetric, single point; AID 602405, 2012; purified PglD enzyme, DTNB colorimetric CoA detection; 360,000 tested, 0.098% active; inhibition, % at 12.5 µM; UDP-N-acetylbacillosamine N-acetyltransferase PglD (Campylobacter jejuni); in the data active = inhibition above about 16%, passing the limit was not always enough; inconclusive = no clear call, values can overlap the other calls
Of the large screens only hits and unclear results are named; the others gave an inactive call; [ ] = dose if it differs, or a comment.

C[C@@H]1CN([C@@H](C)CO)C(=O)c2cc(-c3cccc(F)c3)cnc2O[C@@H]1CN(C)S(C)(=O)=O	none
CCCNC(=O)N(C)C[C@H]1Oc2cc(C#Cc3cccc(F)c3)ccc2S(=O)(=O)N([C@H](C)CO)C[C@H]1C	none
COc1ccc(NC(=O)Nc2ccc3c(c2)CC(=O)N([C@@H](C)CO)C[C@H](C)[C@H](CN(C)S(=O)(=O)c2c(C)noc2C)O3)cc1	none (no result: FN deposit inh)
CC1(C)CC2CC(C)(CN2Cc2c(O)ccc3ccccc23)C1 (centres undefined)	none (no result: PGC1a acetyl inh, PglD DTNB)
Cc1cc(OCCOCCNCc2ccccc2)ccc1C(C)C	HIV Env fusion 93
CS(=O)(=O)NCCSCc1ccc(Cl)cc1	none (no result: DENV2 CPE rescue, rRNA inh HTS)
Cc1cc(N2C(=O)C(O)=C(C(=O)c3cc4ccccc4o3)C2c2ccc(Cl)cc2)no1 (centres undefined)	rRNA inh HTS -24.2
CCOC(=O)N1CCN(S(=O)(=O)c2ccc(C(=O)NNc3nc4c(C)cccc4s3)cc2)CC1	HIV Env fusion 60
Cc1cc(Cn2nc(C(=O)NCc3cccc(Br)c3)cc2-c2ccccc2)on1	none
O=C(Nc1ccc(C(=O)N2CCN(c3ccncc3)CC2)cc1)c1ccc(Br)o1	DENV2 CPE rescue 23.2 (no result: PGC1a acetyl inh, PglD DTNB)
Cc1ccc(N2C(=O)N3[C@H](c4ccc(Cl)cc4)[C@@H]4C(=O)N(C5CCCCC5)C(=O)[C@@H]4[C@]3(Cc3ccccc3)C2=O)cc1	DENV2 CPE rescue inconclusive
C#Cc1cccc(C(=O)N2CCCC(Nc3cccc(F)c3)C2)c1 (centres undefined)	rRNA inh HTS -33 (no result: PGC1a acetyl inh)
Cc1ccc(F)cc1S(=O)(=O)N[C@@H]1CCN(Cc2ccc3[nH]ccc3c2)C1	none (no result: FN deposit inh, PGC1a acetyl inh, rRNA inh HTS)
C[C@@H]1CN([C@H](C)CO)C(=O)Cc2cc(NS(=O)(=O)c3cn(C)cn3)ccc2O[C@H]1CN(C)CC1CC1	DENV2 CPE rescue inconclusive
O=C(COC(=O)/C=C/c1ccccc1)NC1CCS(=O)(=O)C1 (centres undefined)	none (no result: PGC1a acetyl inh, HIV Env fusion)
C[C@@H]1CN([C@H](C)CO)C(=O)c2cc(NC(=O)Cc3cn(C)c4ccccc34)ccc2O[C@@H]1CN(C)S(=O)(=O)c1cn(C)cn1	none (no result: FN deposit inh, HIV Env fusion)
O=S(=O)(c1ccc(F)cc1)N1CCN(CC(O)COCc2ccccc2)CC1 (centres undefined)	none (no result: PGC1a acetyl inh)
O=C(N/N=C/c1ccco1)c1cc(-c2ccc(Br)s2)[nH]n1	none (no result: PGC1a acetyl inh, PglD DTNB)
O=C(Nc1cccc2ccccc12)N1N=CCC1c1ccccc1 (centres undefined)	rRNA inh HTS -28
O=C(COc1ccccc1/C=C\c1[nH]c(=O)[nH]c(=O)c1[N+](=O)[O-])Nc1ccccc1	rRNA inh HTS -31.1 (no result: FN deposit inh, PglD DTNB)
CCNC(=O)C[C@@H]1CC[C@H]2[C@@H](COC[C@@H](O)CN2C(=O)c2cccnc2)O1	none (no result: HIV Env fusion)
COc1ccc([N+](=O)[O-])c(S(=O)(=O)c2ccc(Cl)cc2)n1	PGC1a acetyl inh 45
CCCN(C)C[C@H]1Oc2cc(-c3ccc(OC)cc3)ccc2S(=O)(=O)N([C@H](C)CO)C[C@H]1C	none
S=c1nc[nH]c2c1cnn2Cc1ccccc1	PGC1a acetyl inh 45
CCCCc1c(-c2ccccc2OC)ncn1CCc1ccccc1Cl	DENV2 CPE rescue 32 (no result: PGC1a acetyl inh, PglD DTNB)
O=S(=O)(N[C@@H]1CC[C@H](CCn2cc(-c3ccccc3F)nn2)O[C@@H]1CO)c1ccc(Cl)cc1	none
CCN(CC)C(=O)Oc1nnc(SC(C)C)n1-c1ccc(Cl)cc1	rRNA inh HTS -29 (no result: PglD DTNB)
Cc1cc(C)n(CC(O)COc2ccc(Cl)cc2Cl)n1 (centres undefined)	none
CC(=O)N1[C@H](CO)[C@@H](c2ccc(-c3ccccc3)cc2)[C@@H]1CNC(=O)C1CC1	none (no result: HIV Env fusion)
O=C(Nc1cccc2[nH]ncc12)c1ccc(F)cc1	PGC1a acetyl inh inconclusive, HIV Env fusion 74 (no result: DENV2 CPE rescue, rRNA inh HTS)
C[C@@H]1CN([C@@H](C)CO)C(=O)c2cc(NC(=O)CCC(F)(F)F)ccc2O[C@@H](C)CCCCO[C@@H]1CN(C)S(=O)(=O)c1cn(C)cn1	DENV2 CPE rescue inconclusive (no result: FN deposit inh, PGC1a acetyl inh)
COc1cccc(-c2csc(N3CCN(C(=O)Nc4ccccc4Cl)CC3)n2)c1	none (no result: FN deposit inh, PGC1a acetyl inh, PglD DTNB)
COc1cc(CCCN2C(=S)NC[C@@H]2c2ccccc2)cc(OC)c1OC	DENV2 CPE rescue 25
O=C(NC(=O)c1ccccc1)Nc1ccccn1	HIV Env fusion 68 (no result: FN deposit inh, PGC1a acetyl inh)
Cc1ccc(S(=O)(=O)Nc2ccc3c(c2)C(=O)N([C@@H](C)CO)C[C@@H](C)[C@@H](CN(C)S(=O)(=O)c2cccs2)OCCCC[C@@H](C)O3)cc1	DENV2 CPE rescue 39.6
CCc1cc(C(=O)c2ccc(OC)cc2)c(NC(=O)CC(C)(C)CC(=O)O)s1	rRNA inh HTS -28 (no result: PglD DTNB)
C[C@@H]1ON(C)[C@H]2C[C@H]3c4[nH]c5c(-c6ccccc6)cccc5c4CCN3C[C@@H]12	rRNA inh HTS -26 (no result: PGC1a acetyl inh, PglD DTNB)
Cc1cc(Cl)c2oc(C(=O)N(C)CCCN3CCOCC3)c(C)c2c1	none (no result: PGC1a acetyl inh)
CCOC(=O)c1ccc(NC(=S)N2CCSC2c2c(F)cc(F)cc2F)cc1 (centres undefined)	rRNA inh HTS -28 (no result: PGC1a acetyl inh, PglD DTNB)
O=C(O)C(O)Cc1c[nH]c2ccccc12 (centres undefined)	none (no result: FN deposit inh, HIV Env fusion)
COc1ccc(NS(=O)(=O)c2ccc(N3CCCC3)c(NC(=S)Nc3cccc(C)c3C)c2)cc1	HIV Env fusion 149 (no result: FN deposit inh, PGC1a acetyl inh, DENV2 CPE rescue, rRNA inh HTS)
Cc1nc(C)c(C(=O)N2CCCC(C(=O)c3ccc(Cl)cc3C)C2)s1 (centres undefined)	none
C[C@@H]1CN([C@H](C)CO)C(=O)c2cccc(NC(=O)C3CCCCC3)c2O[C@H]1CN(C)Cc1ccccc1	HIV Env fusion 74[16.7 µM] (no result: FN deposit inh, PGC1a acetyl inh)
COc1ccc2c3c(n(C)c2c1)[C@H](CO)N(C)CC31CCN(C(=O)c2ccccc2F)CC1	none (no result: HIV Env fusion, PglD DTNB)
O=C(NNC(=S)NC(=O)c1ccccc1[N+](=O)[O-])c1ccccc1[N+](=O)[O-]	rRNA inh HTS -26 (no result: FN deposit inh, HIV Env fusion, DENV2 CPE rescue)
